TRPC4 agonist – TRPC4 (mouse) channel activation; HEK293 TRPC4beta/mu-opioid, Fluo4 calcium fluorescence; hits give high values; B-score at 10 µM; 310,000 tested, 0.49% active; AID 2237;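 active = B-score above 5 SD of library B-scores, and initial fluorescence ratio not above library mean plus 5 SD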;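 note: positive B-score marks a calcium rise read as TRPC4 activation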
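System – HEK293 cells stably co-expressing mouse TRPC4beta and mu-opioid receptor · Signal – Fluo4 calcium-sensitive dye fluorescence, kinetic, 1 Hz baseline · Benchmarks – buffer (low) and maximal DAMGO (high) · Read-out – B score of integrated fluorescence ratio per well · Incubation – dye loading 45 min room temperature, 110 s kinetic read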
TRPC6 inh – mouse TRPC6 channel inhibition; Q61143; HEK293-TRPC6, membrane potential dye, ACh-evoked depolarization; hits give low values; B-score at 10 µM; 310,000 tested, 1.1% active; AID 2553;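 active = B-score under library mean minus 3 SD, initial fluorescence not abnormally high, positive integrated signal ratio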;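 note: B-score derived from integrated fluorescence ratio over the kinetic read; more negative B-score means stronger inhibition of depolarization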
Target sequence (Q61143 whole entry, looked up): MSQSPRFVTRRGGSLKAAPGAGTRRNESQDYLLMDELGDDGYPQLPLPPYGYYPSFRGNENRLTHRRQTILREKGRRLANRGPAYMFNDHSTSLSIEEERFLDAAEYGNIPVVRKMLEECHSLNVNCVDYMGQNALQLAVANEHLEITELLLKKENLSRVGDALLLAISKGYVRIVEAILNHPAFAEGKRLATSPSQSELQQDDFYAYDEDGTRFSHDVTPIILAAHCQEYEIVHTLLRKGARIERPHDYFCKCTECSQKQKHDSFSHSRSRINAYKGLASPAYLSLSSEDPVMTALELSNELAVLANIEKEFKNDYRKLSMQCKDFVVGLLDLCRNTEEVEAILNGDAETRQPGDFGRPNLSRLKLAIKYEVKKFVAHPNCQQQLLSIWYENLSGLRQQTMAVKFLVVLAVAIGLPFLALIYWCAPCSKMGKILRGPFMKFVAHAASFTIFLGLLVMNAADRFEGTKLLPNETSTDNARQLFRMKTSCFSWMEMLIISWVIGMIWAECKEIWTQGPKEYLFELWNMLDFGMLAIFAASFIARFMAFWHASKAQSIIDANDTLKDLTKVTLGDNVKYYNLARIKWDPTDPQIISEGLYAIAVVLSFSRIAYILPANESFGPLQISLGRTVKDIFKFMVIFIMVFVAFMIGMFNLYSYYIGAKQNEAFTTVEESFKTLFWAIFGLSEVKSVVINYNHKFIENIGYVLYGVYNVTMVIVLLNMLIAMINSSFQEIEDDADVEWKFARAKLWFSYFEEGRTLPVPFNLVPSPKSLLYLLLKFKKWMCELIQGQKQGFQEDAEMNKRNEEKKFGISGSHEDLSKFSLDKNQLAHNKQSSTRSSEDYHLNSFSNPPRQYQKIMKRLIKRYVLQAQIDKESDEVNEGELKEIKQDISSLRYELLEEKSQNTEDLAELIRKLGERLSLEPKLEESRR
TRPC4 inh – inhibitors of mouse TRPC4 channel; B-score at 10 µM; AID 2247; Q9QUQ5; HEK293 TRPC4beta/mu-opioid, DAMGO-evoked Fluo4 calcium flux; hits give low values; 300,000 tested, 0.39% active;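 active = B-score over 3 SD under the library average, no early fluorescence shift, positive overall ratio signal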
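Assay system: HEK293 cells with stable TRPC4beta plus mu-opioid receptor expression. Dosing: single dose. Measured by: Fluo4 Ca2+ flux fluorescence. Also added: DAMGO in two steps, submaximal then maximal. Read-out: B score from integrated Fluo4 fluorescence ratio.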
TRPC4 potent – allosteric potentiators of mouse TRPC4 channel | Q9QUQ5 | HEK293 TRPC4beta/mu-opioid, DAMGO EC20, Fluo-4 Ca2+ flux; hits give high values | B-score at 10 µM | 310,000 tested, 0.42% active;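 active = B-score of calcium response area above 5 SD of library B-scores, with initial fluorescence ratio within 5 SD of library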;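 note: B-score of integrated fluorescence ratio over time as area under calcium response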
TRPC6 activator – mouse TRPC6 channel activation; 310,000 tested, 0.13% active; B-score at 10 µM; AID 2550; HEK293-TRPC6 membrane potential dye fluorescence; hits give high values;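 active = B-score of the integrated fluorescence ratio above library mean plus 3 SD, and starting fluorescence ratio within library mean plus 5 SD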;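 note: higher score means more depolarization so channel activation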
TRPC4 spec 2 – second check of whether TRPC6 inhibitors also affect mouse TRPC4. shares compounds with TRPC6 inh. HEK293 TRPC4/MOR, membrane potential dye fluorescence; channel activated by saturating DAMGO dose. inhibition, % at 10 µM. 920 tested, 42% active;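 active = compounds whose fluorescence signal differed from control wells by over 3 SD, either direction, in both duplicate plates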
TRPC4 spec – tests whether TRPC6 inhibitors also affect mouse TRPC4; shares compounds with TRPC6 inh; HEK293 TRPC4/mu-opioid, membrane potential fluorescence; activity change, negative = inhibition, % at 10 µM; 920 tested, 61% active; AID 2777;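 active = rise or fall in signal beyond 3 SD of buffer-only wells in both replicate plates, either sign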;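 note: integrated kinetic ratio of fluorescence range over baseline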
HEK293 MPD ctr 2-1 – second counter-screen for TRPC6 inhibitors: parental HEK293 cells; shares compounds with TRPC6 inh; parental HEK293 membrane potential dye fluorescence; maximal acetylcholine challenge after compound addition; signal change vs control, % at 10 µM; 920 tested, 31% active; AID 2779;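 active = membrane potential signal moving either way by over 3 SD of the maximum-effect control, in both duplicate plates, meaning non-specific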
HEK293 MPD ctr-1 – parental HEK293 nonspecific activity of TRPC6 inhibitors | shares compounds with TRPC6 inh | parental HEK293 membrane potential dye fluorescence | membrane potential signal change, % at 10 µM | 920 tested, 60% active;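 active = membrane potential signal shifting up or down by more than 3 SD of buffer-only wells, on both duplicate plates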
HEK293 MPD ctr-2 – counter-screen for TRPC6 modulators: effect in parental HEK293 cells. shares compounds with TRPC6 inh. membrane potential dye fluorescence. membrane potential signal change, % at 10 µM. 2,400 tested, 51% active;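 active = membrane potential signal moves up or down beyond 5 SD from buffer-only wells, on both duplicate plates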
HEK293 MPD ctr 2-2 – parental HEK293 nonspecific activity of TRPC6 modulators, second screen; shares compounds with TRPC6 inh; membrane potential dye fluorescence; after compound, maximal acetylcholine stimulation; inhibition, % at 10 µM; 2,400 tested, 14% active;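 active = membrane potential signal drops by more than 5 SD from the mean control signal, in both duplicate plates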;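 note: plate controls were acetylcholine ECmax control wells for no effect and buffer only wells for full effect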
TRPC4 ctr mod – selectivity of TRPC6 modulators against mouse TRPC4. 2,400 tested, 69% active. shares compounds with TRPC6 inh. percent change from control (negative = decrease, positive = increase), % at 10 µM. HEK293 TRPC4/mu-opioid, membrane potential fluorescence;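 active = membrane potential signal moved up or down beyond 5 SD of buffer control wells, in both duplicate plates, actives on both sides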;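 note: plate controls were assay buffer wells for no effect and DAMGO maximal-effect wells for full effect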
TRPC4/MOR inh 2 – second check of whether TRPC6 modulators also affect mouse TRPC4. HEK293 TRPC4/mu-opioid, membrane potential dye fluorescence; stimulated with maximal-effect DAMGO. AID 488928. 2,400 tested, 55% active. inhibition, % at 10 µM. shares compounds with TRPC6 inh;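 active = drop in membrane potential signal beyond 5 SD of the control wells in both duplicate plates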;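 note: TRPC4 counter screen for TRPC6 hits run under conditions tuned for TRPC6 not TRPC4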
TRPC6 block conf – mouse TRPC6 inhibitor confirmation | shares compounds with TRPC6 inh | HEK293-TRPC6, membrane potential dye, ACh-evoked depolarization | inhibition, % at 10 µM | 3,300 tested, 43% active | AID 488960;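 active = fluorescence ratio falls more than 5 SD below the full-stimulation control mean, in both duplicate runs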;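 note: integrated fluorescence ratio of peak minus minimum over baseline after agonist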
TRPC6 act conf – confirmation of mouse TRPC6 activators; shares compounds with TRPC6 inh; HEK293-TRPC6 membrane potential dye fluorescence, FDSS; activation, % at 10 µM; 2,800 tested, 11% active;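 active = ratio signal rise beyond 5 SD above unstimulated control wells' mean, seen in both duplicate runs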;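 note: plate controls were buffer EC0 wells for no effect and acetylcholine ECmax response for full effect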
Numbers without * were called inactive; i = inactive; x = no result given. Only some compounds are listed: those with a hit (about 2.3% of all), similar ones and a draw of the others.

SMILES	TRPC4 agonist	TRPC6 inh	TRPC4 inh	TRPC4 potent	TRPC6 activator	HEK293 MPD ctr-2	HEK293 MPD ctr 2-2	TRPC4 ctr mod	TRPC4/MOR inh 2	TRPC6 block conf	TRPC6 act conf	others
CCN(CC(=O)Nc1ccccc1C(F)(F)F)C(=O)c1ccc2[nH]c3c(c2c1)CC(C)CC3 (configuration not stated)	i	i	i	i	i	x	x	x	x	x	x
CC1(C)CN=c2s/c(=C\c3ccc(Cl)cc3)c(=O)n2C1	i	-7.26*	i	16*	i	x	x	x	x	i	i	TRPC4 spec 2=54.0%*;TRPC4 spec=-10.3%*;HEK293 MPD ctr 2-1=i;HEK293 MPD ctr-1=i
COCCCNC(=S)Nc1ccc2nc(N3CCOCC3)cc(C)c2c1	i	i	i	i	i	x	x	x	x	x	x
COc1ccc(C(CNc2nc(-c3cccnc3)nc3ccccc23)N(C)C)cc1 (configuration not stated)	188*	-7.55*	i	i	i	-277.0%*	i	-38.5%*	90.5%*	55.0%*	i
Nc1c(C(=O)c2ccc(Cl)cc2)sc2nsc(SCCN3CCOCC3)c12	i	i	i	i	i	x	x	x	x	x	x
Cc1cc(NS(=O)(=O)c2ccc(NC(=O)c3ccc(Cl)cc3[N+](=O)[O-])cc2)no1	i	i	i	i	i	x	x	x	x	x	x
COc1ccc(C)cc1S(=O)(=O)NC(C)c1cnn(-c2ccccn2)c1C (configuration not stated)	i	i	i	i	i	x	x	x	x	x	x
CCCc1nc2nc(C)c(NS(=O)(=O)c3ccc(C4CCCCC4)cc3)c(=O)n2[nH]1	i	i	i	i	i	x	x	x	x	x	x
OCCCC1CCCN(Cc2cn[nH]c2-c2ccc(F)cc2F)C1 (configuration not stated)	i	i	i	i	i	x	x	x	x	x	x
CCN(CC)CCN1C(=O)Cn2c(C)c(C)c3cccc1c32	i	-8.37*	i	i	i	i	i	-17.5%*	61.0%*	52.9%*	i	TRPC4 spec 2=49.5%*;TRPC4 spec=-16.8%*;HEK293 MPD ctr 2-1=i;HEK293 MPD ctr-1=-253.5%*
COc1ccc(C(=O)NC(=S)N(CCC(C)C)c2c(N)n(Cc3ccccc3)c(=O)[nH]c2=O)cc1	i	-5.52*	i	i	i	i	i	i	i	i	i
COc1ccccc1N1CCN(C(=O)c2cc(-c3ccccc3)on2)CC1	i	i	i	i	i	x	x	x	x	x	x
CC1(C)Cc2c(C#N)c(NCc3ccco3)nc(-c3ccco3)c2CO1	i	i	i	i	i	x	x	x	x	x	x
Cc1cccn2c(=O)c3cc(C(=O)NCCN4CCOCC4)c(=N)n(CCc4ccccc4)c3nc12	i	-5.45*	i	i	i	i	103.5%*	i	52.5%*	i	i
CCN(CC)CCC#CC(O)(c1ccccc1)C1CCCCC1 (configuration not stated)	i	-7.61*	i	i	i	x	x	x	x	63.5%*	x	TRPC4 spec 2=62.5%*;TRPC4 spec=48.8%*;HEK293 MPD ctr 2-1=i;HEK293 MPD ctr-1=17.2%*
Cc1ccc(SCC(=O)Nc2ccc(N3CCN(C)CC3)c(F)c2)c(C)c1	i	-7.11*	i	i	i	x	x	x	x	i	i	TRPC4 spec 2=72.0%*;TRPC4 spec=-9.4%*;HEK293 MPD ctr 2-1=i;HEK293 MPD ctr-1=i
Cc1ccc(-c2nn(-c3cc(N4CCNCC4)ccc3[N+](=O)[O-])c(=O)c3ccccc23)cc1	i	-9.55*	i	i	i	x	x	x	x	i	i	TRPC4 spec 2=51.0%*;TRPC4 spec=-10.6%*;HEK293 MPD ctr 2-1=i;HEK293 MPD ctr-1=i
O=C(OCc1nnc(-c2ccccc2)o1)c1ccc2c(c1)OCCO2	i	-5.75*	i	i	i	i	i	12.5%*	i	i	x
CSc1nc(NNC=O)cc(Oc2ccc(NC(C)=O)cc2)n1	i	i	i	i	i	x	x	x	x	x	x
O=C(COc1ccccc1-c1ccccc1)NN=C1CCCC1	i	i	i	i	i	x	x	x	x	x	x
CC(=O)Nc1cccc(NC(=O)CSc2nc(=O)n(CCN3CCOCC3)c3c2CCCC3)c1	i	i	i	i	i	x	x	x	x	x	x
Cc1cccn2c(=O)c3cc(C(N)=S)c(=N)n(CCCOC(C)C)c3nc12	i	-7.27*	i	i	i	x	x	x	x	i	i	TRPC4 spec 2=i;TRPC4 spec=-19.2%*;HEK293 MPD ctr 2-1=i;HEK293 MPD ctr-1=-408.5%*
Cc1ccc(CNCCC2=CCCCC2)cc1	i	-7.09*	i	i	i	x	x	x	x	i	i	TRPC4 spec 2=i;TRPC4 spec=i;HEK293 MPD ctr 2-1=i;HEK293 MPD ctr-1=i
CCOC(=O)c1ccc2nc(C)c3c(c2c1)OC(C)C3 (configuration not stated)	i	-5.22*	i	i	i	-112.0%*	i	-13.0%*	i	i	i
N#Cc1ccc(C(=O)NCC2CCCCC2)cc1	i	i	i	i	i	x	x	x	x	x	x
CC(C)NC(=O)c1cnc(Sc2ncc(C(F)(F)F)cc2Cl)n1C	i	-5.71*	i	i	i	i	i	i	i	i	i
CC(=O)c1ccccc1Oc1cc(NN2CCCCC2)c([N+](=O)[O-])cc1[N+](=O)[O-]	i	-5.98*	i	i	i	i	i	i	31.5%*	i	i
CCC1CCCCN1CCCNC(=O)c1ccc2c(c1)N(Cc1ccc(F)cc1)C(=O)c1ccccc1S2=O (configuration not stated)	i	i	i	i	i	x	x	x	x	x	x
O=[N+]([O-])c1ccc(S(=O)(=O)N2CCN(C3CCN(Cc4ccccc4)CC3)CC2)cc1	i	-5.87*	i	i	i	i	i	i	37.5%*	i	i

Compound activity: PubChem, Johns Hopkins Ion Channel Center
